Cytotoxicity data for 96 molecules are collected here from ChEMBL document CHEMBL4513216, “Probing the Open Global Health Chemical Diversity Library for Multistage-Active Starting Points for Next-Generation Antimalarials” (ACS Infect Dis, 2020).

This series is described as follows: Toxicity liver stage against HepG2, at 10uM. Type of series: cell-based. Further details: test concentration 10 uM, cell line HepG2-A16-CD81EGFP. Conditions: human, HepG2-A16-CD81EGFP cells; read-out: INHIBITION
In short, it runs like this: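 Uninfected HepG2-A16-CD81EGFP cells, 3 × 10^3 per well, 1536-well, plated on prespotted compound at 10 μM final, parasite-free screening media added to match infected plates; puromycin 10 μM positive, DMSO 0.5% negative; run in parallel with 48 h PbLuc assay at 37 °C, 5% CO2; viability by CellTiter-Glo luminescence, normalized to controls.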
Consider `CC(C)(C)c1c[nH]c([C@@H]2COCCN2C2CCOCC2)n1`, for which the cytotoxicity at 10 µM is -5.8%.
`CO[C@H]1COCCN(C(=O)c2ccno2)C1`: the cytotoxicity at 10 µM was determined as 2.42%.
For the molecule `O=C(NC[C@H]1C[C@@H]2CCN1C[C@@H]2CN1CCCCC1)c1ccco1`, the cytotoxicity at 10 µM was 7.32%.
Next, `CCN1CC(COc2ccccc2)Oc2ncccc2S1(=O)=O` (stereo unspecified): -0.947%.
With `Cn1nnc2c(sc3nc(N4CCOCC4)c4c(c32)CCC4)c1=O` the figure was -12.4%; with `COC(=O)CNC(=O)Cn1ccc2ccc(F)cc21`, -1.33%; with `Cc1cc(S(=O)(=O)NCC(O)c2sccc2C)ccc1F` (stereo unspecified), -1.81%.
Turning to `COC1(CNC(=O)c2ccoc2)CCSC1` (stereo unspecified), the cytotoxicity at 10 µM is -10.8%.
`COC1CCN(c2ccc(NC(=O)Cn3cccc3)cc2)CC1`: the cytotoxicity at 10 µM was 2.99%.
In the case of `CC(C)NC(=O)N1CCOC2(CCNCC2)C1`, the cytotoxicity at 10 µM was -2.69%.
`NCC1[C@H]2CN(Cc3cccc(Cl)c3)C[C@@H]12` (stereo partly specified): the cytotoxicity at 10 µM was -9.17%.
Next, `Cc1cc(C(=O)N2CCCC3(COCCN(c4ccccc4)C3)C2)[nH]n1` (stereo unspecified): -1.56%; `C[C@H]1C[C@H]2CN(C(=O)c3cccc4c3OCCO4)CC[C@H]2O1`: -0.91%.
In the case of `O=S(=O)(C1CC1)N1CCc2ncnc(-c3ccsc3)c2CC1`, the cytotoxicity at 10 µM is 4.8%.
For `CC(C)NC(=O)N1CCOC2(CCCN(c3cccc(C#N)c3)C2)C1` (stereo unspecified), the cytotoxicity at 10 µM was found to be 11.8%.
On to `COc1ccc(-c2noc(C(=O)NCCN3CCCCC3)n2)cc1OC`, for which the cytotoxicity at 10 µM is -6.24%.
For the molecule `CC(C)N(C)Cc1nnc2n1CCCN(C(=O)c1ccco1)C2`, the cytotoxicity at 10 µM is -1.17%.
Regarding `NC(=O)C1CCN(C(=O)c2ccc(Cn3cc(Br)cn3)cc2)CC1`, the cytotoxicity at 10 µM is -6.24%.
Consider `Cc1nc(-c2cccc(Cl)c2)n(CC(=O)NCC2CCCO2)c(=O)c1C` (stereo unspecified), for which the cytotoxicity at 10 µM was -7.04%.
For the molecule `O=C(Cc1ccc(Cl)cc1)N[C@@H]1CCC[C@@H](O)[C@@H]1O`, the cytotoxicity at 10 µM is 2.3%.
In the case of `O=C(Cn1ccnc1)N1CC[C@H](Oc2cccc(F)c2)[C@@H](O)CC1`, the cytotoxicity at 10 µM was -0.59%.
With `CN(CCc1ccccc1)Cc1c(C2CC2)[nH]c2ncccc12` the figure was 0.145%; with `CC(=O)N1CCC(Cc2cccc(-c3ccnn3C)n2)CC1`, 6.3%.
As for `OCCN1CCC(Cc2nccs2)CC1`, the cytotoxicity at 10 µM is 5.97%.
Next, `Cc1cc(-c2cc(N)c(=O)n(CC(=O)NC3CCCCC3)n2)c(C)o1`: 6.79%; `Cc1ccc(O)c(C(=O)NCCCS(=O)(=O)Cc2ccccc2)c1`: 33.6%; `CCN(Cc1ccoc1)C(=O)c1ccncc1O`: 6.85%.
As to `Cc1ccc(N(CCC#N)C(=O)CCc2cscn2)cc1C`, the cytotoxicity at 10 µM was 6.36%.
In the case of `CC(C(=O)N1CCCC1)N1CCN(c2ncc(Cl)cn2)CC1` (stereo unspecified), the cytotoxicity at 10 µM was -3.34%.
As for `NC(=O)C1CCCN1CCCc1ccc(C(F)(F)F)cc1` (stereo unspecified), the cytotoxicity at 10 µM came out at 0.936%.
With `Cc1cc(CN(C)C(=O)NCc2ccco2)no1` the figure was 1.58%; with `Cc1ccc(CNc2ccc(N3CCC(CO)CC3)cn2)o1`, 19.1%.
With `O=C1CN(c2ccc(CNC(=O)Nc3nccs3)cc2)CCN1` the figure was 1.93%; with `Cc1cc(C)n(CC(=O)N(CC2CN(C)CCO2)c2nccs2)n1` (stereo unspecified), -5.85%; with `CC(=O)c1cccc(NC(=O)CN2CCCCC2C)c1` (stereo unspecified), -0.684%.
As to `Cc1cc(C)n(-c2cncc(N3CCN(C(=O)C(C)C)CC3)n2)n1`, the cytotoxicity at 10 µM was -2.9%.
With `CCS(=O)(=O)CC(=O)N1CCCC1c1noc(C2CC2)n1` (stereo unspecified) the figure was -12.9%; with `Cc1csc(CNC(=O)NC2CCCc3c2cnn3CCO)n1` (stereo unspecified), 13.7%; with `CN(C)C(=O)CCCn1ccc(NC(=O)NCc2cccc(F)c2)n1`, 6.85%.
As to `CCc1nc(CN2CCCN(CC(=O)N3CCOCC3)CC2)no1`, the cytotoxicity at 10 µM is -10.2%.
Turning to `COc1cc(NC(=O)c2ccc(C)c(F)c2)c(C(=O)N(C)C)cc1OC`, the cytotoxicity at 10 µM worked out at 2.82%.
`CNc1cc(N2CCCC2CNCc2cccc(C#N)c2)ncn1` (stereo unspecified): the cytotoxicity at 10 µM is -10.7%.
With `CCc1nnc2n1CCN(C(=O)c1cnc(C3CC3)s1)C2`, the cytotoxicity at 10 µM stood at 9.21%.
For `CC1(C)CN(CC(F)(F)F)CCN1CC(=O)NC1CC1`, the cytotoxicity at 10 µM was found to be 12.5%.
With `CC(C)N(C)CC(=O)NCC(O)c1cc2ccccc2s1` (stereo unspecified), the cytotoxicity at 10 µM is -3.91%.
Regarding `O=C(NC1CCN(C(=O)C2CCCCC2)C1)c1ccncc1Cl` (stereo unspecified), the cytotoxicity at 10 µM was 10.4%.
As for `Cc1cc(CN(CCO)c2ccc(Br)cc2)on1`, the cytotoxicity at 10 µM came to 1.78%.
Take `COC(=O)c1ccc(CCn2cnc(C#N)n2)cc1`: the cytotoxicity at 10 µM is -3.15%.
Take `CCC1COCCN1C(=O)NCc1nccn1CCc1ccccc1` (stereo unspecified): the cytotoxicity at 10 µM was determined as 4.42%.
In the case of `CC(=O)NC1CCCN(C(=O)CNc2cccc(C)c2Cl)C1` (stereo unspecified), the cytotoxicity at 10 µM is -4.69%.
Next, `COc1nn(C)c2c1CCCN(C(=O)c1c[nH]cn1)C2`: -100%.
For the molecule `CN(Cc1cccnc1)C[C@H]1OC[C@@H]2CCN(c3ncccn3)C[C@@H]21`, the cytotoxicity at 10 µM is -108%.
With `CN(C)C(=O)N1C[C@@H]2COC[C@]2(CNS(C)(=O)=O)C1` the figure was -1.47%; with `Cn1ccnc1CN1CCN(Cc2ccncc2)[C@@H]2CS(=O)(=O)C[C@@H]21`, 1.5%; with `OC1(CN2CCCC2)CCCN(c2ncnc3[nH]cnc23)C1` (stereo unspecified), 11.3%.
`Cc1cc(NC(=O)Cn2ccc(-c3ccc4c(c3)OCO4)n2)n(C)n1`: the cytotoxicity at 10 µM was 6.28%.
Next, `Cn1cc(C(=O)N2CCC(c3ncc[nH]3)CC2)cn1`: -5.42%; `O=S(=O)(NCCn1cc(C2CCOC2)nn1)c1ccc(Cl)cc1` (stereo unspecified): -4.89%.
Regarding `O=C(O)c1cnc(N2CC[C@H](N3CCOCC3)[C@H](CCCO)C2)c(Cl)c1`, the cytotoxicity at 10 µM was found to be 4.6%.
For `Cc1c(CN(C)c2cc(C3CCCNC3)ncn2)[nH]c2ccccc12` (stereo unspecified), the cytotoxicity at 10 µM stood at 1.99%.
As for `CCCc1nc(C(=O)N(C)Cc2cnn(-c3cccc(OC)c3)c2)cs1`, the cytotoxicity at 10 µM stood at 6.39%.
With `COc1cc2c(cc1CN1CCCCC1CN1CCOCC1)CCC2` (stereo unspecified) the figure was -4.57%.
With `Cc1n[nH]c(C)c1NC(=O)CN1CCCC1c1noc(C(C)C)n1` (stereo unspecified) the figure was 6.45%.
As for `Cc1cccc(-c2noc(CN3CC(n4cccn4)C3)n2)c1`, the cytotoxicity at 10 µM is -0.0158%.
Consider `COc1cc(CCC(=O)NC(C)C(=O)O)ccc1OCC(F)(F)F` (stereo unspecified), for which the cytotoxicity at 10 µM was -2.15%.
Regarding `CC(NC(=O)NCc1c(F)cccc1Cl)(C(=O)O)c1ccco1` (stereo unspecified), the cytotoxicity at 10 µM is -3.23%.
With `CN(Cc1ccco1)C(=O)Nc1cc(C(F)(F)F)c[nH]c1=O` the figure was 2.79%; with `CCn1ccnc1CN1CCN(CCOc2ccccc2C#N)CC1`, -8.21%; with `COc1ccc(OCCN2CCN(Cc3nccn3C)CC2)cc1`, -6.25%.
As to `CCc1cnc(CN(C(C)=O)C2CCN(CCc3ccccn3)C2)o1` (stereo unspecified), the cytotoxicity at 10 µM is -2.72%.
For the molecule `CCc1ccc(S(=O)(=O)Nc2cc(C(=O)O)ccc2F)s1`, the cytotoxicity at 10 µM is -8.27%.
In the case of `N#CCCN(C(=O)CN1CCCC1c1cccs1)c1ccccc1F` (stereo unspecified), the cytotoxicity at 10 µM is -9.1%.
As to `CCC(C)N(CCOC)Cc1nc2c(cnn2C)c(=O)[nH]1` (stereo unspecified), the cytotoxicity at 10 µM is -12.4%.
As to `COc1c(C2CCCN2C(=O)c2nccnc2N)c(C)nn1C` (stereo unspecified), the cytotoxicity at 10 µM is -5.55%.
For `CN(Cc1ccc2c(c1)OCO2)Cc1nc2c(cnn2C)c(=O)[nH]1`, the cytotoxicity at 10 µM was -3.63%.
In the case of `O=C(NCC1CC1)N1CCN(Cc2ccc3c(c2)OCCO3)CC1`, the cytotoxicity at 10 µM is -4.3%.
On to `O=C(CN1CC(n2cccn2)C1)NCCc1c[nH]c2ccccc12`, for which the cytotoxicity at 10 µM was -4.74%.
For the molecule `Cc1cccc(N2CCN(C(=O)Nc3cnn(CC(N)=O)c3)CC2)c1`, the cytotoxicity at 10 µM is -8.31%.
With `Cc1noc2ncc(C(=O)NCC3CCN(C(C)C)C3)cc12` (stereo unspecified) the figure was -12.4%; with `CCn1cc(NC(=O)NCC(c2cccs2)N(C)C)cn1` (stereo unspecified), -2.66%.
As for `CCc1nc2n(n1)CC(NCC(=O)Nc1cc(C)on1)CC2` (stereo unspecified), the cytotoxicity at 10 µM is -7.21%.
In the case of `CN(C)c1ccc(NC(=O)NCc2ccccn2)cn1`, the cytotoxicity at 10 µM was -3.34%.
On to `Cn1cc(N2CC3(CCN(Cc4ccccc4)CC3)OCC2=O)cn1`, for which the cytotoxicity at 10 µM was 5.25%.
In the case of `Cc1cnc(N2CC[C@@H]3OC(COCC(=O)N(C)C)CC[C@@H]32)nc1` (stereo partly specified), the cytotoxicity at 10 µM turned out to be 7.98%.
Take `CC(C)n1cnc2c1C(C(=O)N1CCCC1)N(CC1CC1)CC2` (stereo unspecified): the cytotoxicity at 10 µM was determined as 6.59%.
With `Cc1nc(CO[C@@H]2CN(Cc3ccsc3)[C@@H]3COC[C@@H]32)cs1` the figure was 3.04%; with `Cc1ccc(C(=O)N2CCOCC3(CCN(C4CCOCC4)C3)C2)o1` (stereo unspecified), -0.152%.
On to `COC1COC2(CCN(CC3CCOCC3)CC2)C1` (stereo unspecified), for which the cytotoxicity at 10 µM was -110%.
On to `c1ccc(CO[C@H]2CO[C@@]3(CCN(Cc4ccoc4)C3)C2)nc1`, for which the cytotoxicity at 10 µM is -15.3%.
Turning to `Cn1nccc1-c1ncc2c(c1C(=O)O)CCN(Cc1cccnc1)C2`, the cytotoxicity at 10 µM amounted to 8.07%.
For the molecule `c1cncc(CN2CCOC(c3ncn4c(C5CC5)cccc34)C2)c1` (stereo unspecified), the cytotoxicity at 10 µM worked out at 1.79%.
For `Cc1ccc(CN2C[C@@H]3CN(CC4CCOCC4)CCO[C@@H]3C2)s1`, the cytotoxicity at 10 µM is -12.7%.
For the molecule `Cc1nc(CN2CCOCC3(CCN(c4ccccn4)C3)C2)cs1` (stereo unspecified), the cytotoxicity at 10 µM was found to be 12.8%.
For the molecule `O=C(NCCc1ccccn1)[C@@]12CCO[C@@H]1CCN(C1CCC1)C2`, the cytotoxicity at 10 µM is 8.03%.
Next, `O=C1CO[C@@H]2CN(Cc3cccs3)C[C@H]2N1Cc1ccncc1`: 2.08%.
Consider `O=C(CSc1nc2n[nH]cc2c(=O)n1-c1ccccc1)N1CCOCC1`, for which the cytotoxicity at 10 µM was -8.21%.
